“And” between values parts separate entries of the source, which are not always exact repeats. Equal values may be shown once.
Columns and labels:
[1] = Half life period in the absence of CPG2 (carboxypeptidase) enzyme; assay type: ADME
Summary of the method: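 Prodrug at 100 μM in phosphate-buffered saline (pH 7.4), 37 °C, without enzyme; samples injected at timed intervals on reverse-phase HPLC, isocratic methanol/water/10 mM NaH2PO4 (pH 5.0), detection at 500 nm. Chemical half-life from slope of semilog plot.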

CPG2 (carboxypeptidase) = test: Half life period in the presence of CPG2 (carboxypeptidase) enzyme; assay type: ADME
Summary of the method: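 Prodrug at 100 μM in phosphate-buffered saline (pH 7.4), 37 °C, with 50 mU CPG2; timed samples analysed by reverse-phase HPLC, absorbance 500 nm. Plots linear on linear axes, so apparent half-life taken as time for concentration to fall to half its starting value.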

MDA-MB-361 [2] = test: The compound was tested for intracellular cytotoxicity against MDA MB 361(mammary carcinoma cell line) expressing LacZ (beta-galactosidase).; assay type: functional, cell-based; conditions: Homo sapiens
Summary of the method: (§1)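 MDA MB 361 breast carcinoma cells stably expressing surface-tethered CPG2 (stCPG2(Q)3), intracellular CPG2 (CPG2*) or control beta-galactosidase (LacZ). Compounds dissolved in DMSO at 10 mM (stock) just before treatment. After exposure, cells harvested and reseeded in quadruplicate at ~2 × 10^3 cells/well. Cells fixed and stained with sulforhodamine-B once control plates reached confluence, absorbance read at 590 nm. Growth expressed as % of control, IC50 interpolated.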

MDA-MB-361 [3] = test: The compound was tested for intracellular cytotoxicity against MDA MB 361(mammary carcinoma cell line) in the presence of CPG2 prodrug; assay type: functional, cell-based; conditions: Homo sapiens
Summary of the method: (§2)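 Cytotoxicity differential: ratio of a prodrug's IC50 in MDA MB 361 cells expressing stCPG2(Q)3 or CPG2* to its IC50 in LacZ control cells. IC50 values come from a sulforhodamine-B growth assay (cells reseeded in quadruplicate after treatment, stained at control confluence, A590, % control growth, interpolation). Prodrug:drug ratio taken in LacZ cells.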

[4] = Ratio of the intracellular cytotoxicities against MDA MB 361(mammary carcinoma cell line) expressing LacZ (beta-galactosidase). between prodrug and drug.; assay type: functional
Summary of the method: (§3)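 MDA MB 361 cells stably expressing surface-tethered CPG2 (stCPG2(Q)3) or β-galactosidase control (LacZ) treated with compound (10 mM DMSO stock made fresh), then reseeded in quadruplicate at ~2 × 10^3 cells/well; fixed and sulforhodamine-B stained when controls confluent, A590. IC50 interpolated from % control growth; ratio = LacZ vs stCPG2(Q)3 IC50 or prodrug vs drug IC50 in LacZ cells.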

[5] = Ratio of the extracellular cytotoxicities against MDA MB 361(mammary carcinoma cell line) expressing LacZ and carboxypeptidase stCPG2 of the prodrug.; assay type: functional; summary of the method: as §3
MDA-MB-361 [6] = test: The compound was tested for extracellular cytotoxicity against MDA MB 361(mammary carcinoma cell line) in the presence of stCPG2 prodrug; assay type: functional, cell-based; conditions: Homo sapiens; summary of the method: as §2
MDA-MB-361 [7] = test: The compound was tested for extracellular cytotoxicity against MDA MB 361(mammary carcinoma cell line) expressing carboxypeptidase stCPG2.; assay type: functional, cell-based; conditions: Homo sapiens; summary of the method: as §1
MDA-MB-361 [8] = test: The compound was tested for intracellular cytotoxicity against MDA MB 361(mammary carcinoma cell line) expressing carboxypeptidase G2(CPG2).; assay type: functional, cell-based; conditions: Homo sapiens; summary of the method: as §1

Structure (SMILES)	half-life [1] [h]	half-life (CPG2 (carboxypeptidase)) [h]	IC50 (MDA-MB-361 [2]) [nM]	IC50 (MDA-MB-361 [3]) [nM]	Ratio [4]	Ratio [5]	IC50 (MDA-MB-361 [6]) [nM]	IC50 (MDA-MB-361 [7]) [nM]	IC50 (MDA-MB-361 [8]) [nM]
COc1cccc2c1C(=O)c1c(O)c3c(c(O)c1C2=O)C[C@@](O)(C(=O)CO)C[C@@H]3OC1CC(NC(=O)OCc2ccc(OC(=O)NC(CCC(=O)O)C(=O)O)cc2)C(O)C(C)O1 (stereo partly drawn)	28.4	4.46	279	204	23.3	1.4 and 3	92	–	–
COc1cccc2c1C(=O)c1c(O)c3c(c(O)c1C2=O)C[C@@](O)(C(=O)CO)C[C@@H]3O[C@H]1C[C@H](N)[C@H](O)[C@H](C)O1 [DOXORUBICIN]	–	–	12	–	–	–	–	18	33
COc1cccc2c1C(=O)c1c(O)c3c(c(O)c1C2=O)C[C@@](O)(C(C)=O)C[C@@H]3O[C@H]1C[C@H](N)[C@H](O)[C@H](C)O1 [DAUNORUBICIN]	–	–	17	36	–	–	21	–	–
COc1cccc2c1C(=O)c1c(O)c3c(c(O)c1C2=O)C[C@@](O)(C(C)=O)C[C@@H]3OC1CC(NC(=O)OCc2ccc(NC(=O)NC(CCC(=O)O)C(=O)O)cc2)C(O)C(C)O1 (stereo partly drawn)	19.8	0.645	112	123	6.6	–	29	–	–
COc1cccc2c1C(=O)c1c(O)c3c(c(O)c1C2=O)C[C@@](O)(C(C)=O)C[C@@H]3OC1CC(NC(=O)OCc2ccc(OC(=O)NC(CCC(=O)O)C(=O)O)cc2)C(O)C(C)O1 (stereo partly drawn)	24.7	2.21	115	405	6.8	0.3 and 0.7	177	–	–
COc1cccc2c1C(=O)c1c(O)c3c(c(O)c1C2=O)C[C@@](O)(C(=O)CO)C[C@@H]3OC1CC(NC(=O)OCc2ccc(NC(=O)NC(CCC(=O)O)C(=O)O)cc2)C(O)C(C)O1 (stereo partly drawn)	15.8	0.7	256	47	21.3	5.4 and 10.7	24	–	–

From ChEMBL document CHEMBL1132269, “Self-immolative anthracycline prodrugs for suicide gene therapy” (J Med Chem, 1999)
